Assay results: ChEMBL document CHEMBL2169822, “Discovery and optimization of 1,3,4-trisubstituted-pyrazolone derivatives as novel, potent, and nonsteroidal farnesoid X receptor (FXR) selective antagonists” (J Med Chem, 2012)
Active and inactive are the calls of the source. The rule behind the calls is not given here.

Legend:
[1] = biological target: T1, Peroxisome proliferator-activated receptor delta (Homo sapiens) (UniProt Q03181); assay: Antagonist activity at recombinant PPARdelta LBD expressed in HEK293T cells co-expressing GAL4 DBD assessed as inhibition of GW1516-induced transactivation at 20 uM by luciferase reporter gene assay; type: functional, cell-based; settings: HEK-293T
T1 sequence (whole entry): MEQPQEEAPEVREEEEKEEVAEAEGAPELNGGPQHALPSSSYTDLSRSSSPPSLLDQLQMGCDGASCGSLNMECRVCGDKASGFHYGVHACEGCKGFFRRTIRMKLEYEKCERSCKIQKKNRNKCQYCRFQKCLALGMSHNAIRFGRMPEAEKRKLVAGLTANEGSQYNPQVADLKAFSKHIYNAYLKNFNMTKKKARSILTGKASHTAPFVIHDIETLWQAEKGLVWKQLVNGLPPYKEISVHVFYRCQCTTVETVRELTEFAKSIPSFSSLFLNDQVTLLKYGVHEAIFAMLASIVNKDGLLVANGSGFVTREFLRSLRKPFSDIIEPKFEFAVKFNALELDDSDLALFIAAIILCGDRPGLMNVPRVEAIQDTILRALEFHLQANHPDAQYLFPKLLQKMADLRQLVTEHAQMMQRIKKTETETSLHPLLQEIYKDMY
In short: (§1)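 One-hybrid assay in HEK293T cells cotransfected with a Gal4 DBD–NR-LBD fusion (RXRα, LXRα, GR, PR, PPARδ or PPARγ) plus UAS-TK-Luc reporter. Compound was 20 μM, given alone or with agonist: 9cRA 0.1 μM (RXRα), TO901317 0.5 μM (LXRα), dexamethasone 50 nM (GR), progesterone 100 nM (PR), GW1516 10 μM (PPARδ), rosiglitazone 10 μM (PPARγ). Luciferase read-out; three independent experiments.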

[2] = biological target: T2, Bile acid receptor (Homo sapiens) (UniProt Q96RI1); assay: Antagonist activity at human FXR in human HepG2 cells assessed as inhibition of CDCA induced decrease of Cyp7A1 gene expression at 5 to 40 uM after 24 hrs by RT-PCR analysis; type: functional, cell-based
T2 sequence (whole entry): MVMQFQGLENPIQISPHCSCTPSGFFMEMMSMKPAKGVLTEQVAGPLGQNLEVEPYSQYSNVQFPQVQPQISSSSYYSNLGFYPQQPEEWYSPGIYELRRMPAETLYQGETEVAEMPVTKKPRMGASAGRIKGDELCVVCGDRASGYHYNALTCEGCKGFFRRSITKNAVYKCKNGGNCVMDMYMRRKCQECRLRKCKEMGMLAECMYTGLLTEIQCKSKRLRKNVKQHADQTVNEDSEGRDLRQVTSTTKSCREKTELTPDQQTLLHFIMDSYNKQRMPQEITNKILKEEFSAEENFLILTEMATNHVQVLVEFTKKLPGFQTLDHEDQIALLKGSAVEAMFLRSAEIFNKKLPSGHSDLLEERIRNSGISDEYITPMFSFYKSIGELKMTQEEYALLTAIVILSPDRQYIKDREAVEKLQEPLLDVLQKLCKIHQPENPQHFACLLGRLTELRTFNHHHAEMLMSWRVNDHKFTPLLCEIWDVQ
In short: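 HepG2 cells in 6-well plates were treated with varied concentrations of compound, with or without 100 μM CDCA, for 24 h. Total RNA was taken with TRIzol and cDNA made by reverse transcription. Cyp7A1, SHP, BSEP and SREBP1c mRNA were measured by quantitative RT-PCR and normalized to β-actin. Three independent experiments.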

Mus musculus [3] = assay: Reduction of serum triglyceride level in cholesterol-fed C57BL/6 mouse at 100 mg/kg, po after 10 days; type: functional; set-up: scale not given: the % may be the effect or the level left
In short: (§2)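 Male C57BL/6 mice, 8–12 weeks old, were randomized into five groups of nine. Control mice had ground chow; the other groups had chow with 2% cholesterol. Compound (50 or 100 mg/kg) or reference (100 mg/kg) was suspended in 0.5% CMC-Na and given by oral gavage; control and vehicle mice got 0.5% CMC-Na. Serum and hepatic triglyceride and total cholesterol were measured.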

[4] = biological target: T2, Bile acid receptor (Homo sapiens); assay: Antagonist activity at human FXR in human HepG2 cells assessed as reduction in cholesterol level at 10 uM after 24 hrs; type: functional, cell-based
In short: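 HepG2 cells were serum-starved overnight in FBS-free DMEM, then given DMSO or compound for 24 h in serum-free DMEM. Cells were lysed in RIPA buffer, sonicated on ice and centrifuged at 12000 rpm, 4 °C. Triglyceride and total cholesterol in the cleared lysate were measured by kits, with total protein by BCA. At least three experiments.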

Mus musculus [5] = assay: Reduction of hepatic cholesterol level in cholesterol-fed C57BL/6 mouse administered orally after 10 days; type: functional, organism-based; in short: as §2
[6] = biological target: T3, Oxysterols receptor LXR-alpha (Homo sapiens) (UniProt Q13133); assay: Antagonist activity at recombinant LXRalpha LBD expressed in HEK293T cells co-expressing GAL4 DBD assessed as inhibition of TO901317-induced transactivation at 20 uM by luciferase reporter gene assay; type: functional, cell-based; settings: HEK-293T; in short: as §1
T3 sequence (whole entry): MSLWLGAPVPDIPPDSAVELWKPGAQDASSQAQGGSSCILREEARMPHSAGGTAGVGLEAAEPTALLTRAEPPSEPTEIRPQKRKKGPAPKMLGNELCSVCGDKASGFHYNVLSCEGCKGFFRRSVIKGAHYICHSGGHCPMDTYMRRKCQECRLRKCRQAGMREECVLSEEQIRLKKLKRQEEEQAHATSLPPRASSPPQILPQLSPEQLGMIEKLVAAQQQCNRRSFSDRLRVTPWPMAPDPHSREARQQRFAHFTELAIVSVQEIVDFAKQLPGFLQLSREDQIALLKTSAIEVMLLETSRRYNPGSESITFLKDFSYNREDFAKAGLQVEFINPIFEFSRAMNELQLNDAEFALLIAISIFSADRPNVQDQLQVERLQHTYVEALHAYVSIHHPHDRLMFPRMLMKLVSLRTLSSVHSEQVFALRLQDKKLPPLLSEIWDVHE

[7] = biological target: T4, Retinoic acid receptor RXR-alpha (Homo sapiens) (UniProt P19793); assay: Agonist activity at recombinant RXRalphaLBD expressed in HEK293T cells co-expressing GAL4 DBD at 20 uM by transactivation assay; type: functional, cell-based; settings: HEK-293T; in short: as §1
T4 sequence (whole entry): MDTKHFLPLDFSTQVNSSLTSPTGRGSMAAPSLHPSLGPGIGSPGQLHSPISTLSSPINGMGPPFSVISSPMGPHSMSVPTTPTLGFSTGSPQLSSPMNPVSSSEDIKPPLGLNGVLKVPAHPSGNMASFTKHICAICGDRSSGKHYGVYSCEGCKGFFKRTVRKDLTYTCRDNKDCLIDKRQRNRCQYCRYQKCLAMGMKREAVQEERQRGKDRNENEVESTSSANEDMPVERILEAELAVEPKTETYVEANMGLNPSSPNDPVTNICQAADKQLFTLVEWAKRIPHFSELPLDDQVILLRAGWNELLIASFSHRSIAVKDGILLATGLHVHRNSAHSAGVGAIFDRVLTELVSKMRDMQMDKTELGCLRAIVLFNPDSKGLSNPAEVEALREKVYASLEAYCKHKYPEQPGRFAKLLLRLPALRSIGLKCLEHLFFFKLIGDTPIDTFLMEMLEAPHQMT

Mus musculus [8] = assay: Reduction of serum triglyceride level in cholesterol-fed C57BL/6 mouse at 50 mg/kg, po after 10 days; type: functional; set-up: scale not given: the % may be the effect or the level left; in short: as §2

- inhibition [1]: inactive
- inhibition [2]: Active
- inhibition [4]: 27.1%
- inhibition [6]: inactive
- Activity [7]: inactive
Structure (SMILES): COc1cc(/C=C2\C(=O)N(c3cccc([N+](=O)[O-])c3)N=C2c2ccccc2)ccc1O
- Activity (Mus musculus [3]): 60.3%
- Activity (Mus musculus [5]): Dose-dependent effect
- Activity (Mus musculus [8]): 48.4%
